This is an account of results in ChEMBL document CHEMBL1165977, “Novel analogues of Istaroxime, a potent inhibitor of Na(+),K(+)-ATPase: Synthesis, structure-activity relationship and 3D-quantitative structure-activity relationship of derivatives at position 6 on the androstane scaffold” (Bioorg Med Chem, 2010).

The structures appear in SMILES notation. pIC50: −log10 of the molar value.

A short description of series [1]: Inhibition of dog kidney Na+K+-ATPase assessed as hydrolysis of [32P]ATP. Also noted: species or system Canis lupus familiaris. Put shortly: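 Dog kidney Na+,K+-ATPase, isolated and purified by the Jørgensen method. Enzyme activity was read as % hydrolysis of 32P-ATP with versus without test compound. IC50 was obtained by nonlinear least-squares curve fitting, as the mean of two or three experiments.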

For series [2], the system named is Cavia porcellus. The series can be described thus: Positive inotropic activity in guinea pig atria assessed as increase in […] at 0.16 ml/min, iv. The format is functional.
The species entered for series [3] is Cavia porcellus. The experiment in a line: Positive inotropic activity in electrically driven guinea pig atria assessed as maximal concentration required to increase in […]. The format is functional.
A short description of series [4]: Therapeutic index, ratio of lethal dose to ED80 for inotropic activity in guinea pig. Particulars: in vivo. The format is organism-based, Cavia porcellus. In a few lines: (§1)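 Anesthetized guinea pigs with a jugular vein cannula and an intubated trachea for spontaneous respiration. After stabilization, drug was infused iv at 0.16 mL/min until death or for up to 90 min. Vehicle was DMSO diluted in physiological solution to 1% DMSO final. Read-out was +dP/dt_max. ED80 (dose raising +dP/dt_max by 80%) came from the dose–response, and the doses giving maximum inotropy and death were recorded, giving the lethal dose/ED80 ratio.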

For series [5], the system named is Cavia porcellus. The experiment in a line: Positive inotropic activity in iv dosed guinea pig atria assessed as concentration required to increase in […]. The format is functional.
Series [6] concerns Cavia porcellus. The series can be described thus: Toxicity in guinea pig assessed as death at 0.16 ml/min, iv up to 90 mins. Particulars: in vivo, 1.5 h. It counts as organism-based. Put shortly:
as §1

The pIC50 is −log10 of the IC50, conventionally taken in molar units. One may read the Emax as the greatest response seen or fitted, relative to the assay's reference.

In the case of `CNCCCO/N=C1\CC[C@@]2(C)[C@H](C1)[C@@H](NC=O)C[C@@H]1[C@@H]2CC[C@]2(C)C(=O)CC[C@@H]12.Cl`, in series [1], the pIC50 is 5.96. Besides, the Emax in the series on Cavia porcellus [2] was found to be 177%. For the same compound, the Activity in the series listed under Cavia porcellus [3] was 2.8 µM/g. Further, in series [4], the selectivity ratio came to 47. For the same compound, in the series on Cavia porcellus [5], the ED80 stood at 0.93 µM/g.
With `C[C@H]1O[C@@H](O[C@H]2[C@@H](O)C[C@H](O[C@H]3[C@@H](O)C[C@H](O[C@H]4CC[C@@]5(C)[C@H](CC[C@@H]6[C@@H]5C[C@@H](O)[C@]5(C)[C@@H](C7=CC(=O)OC7)CC[C@]65O)C4)O[C@@H]3C)O[C@@H]2C)C[C@H](O)[C@@H]1O` [DIGOXIN], the pIC50 in series [1] was 6.51. Besides, the Activity is 0.97 µM/g in the series listed under Cavia porcellus [3] and “Toxic” in the series on Cavia porcellus [6]. In series [4], the selectivity ratio came to 3.2. The ED80 with Cavia porcellus [5] was 0.41 µM/g.
